A word on the IC50: it is the midpoint of a concentration-inhibition curve. Read a low IC50 as greater potency in that assay.

The source made the active and inactive calls. No cut-off for these calls is given here.

These results are taken from ChEMBL document CHEMBL4265907, “Design, synthesis and pharmacological evaluation of N4,N6-disubstituted pyrimidine-4,6-diamine derivatives as potent EGFR inhibitors in non-small cell lung cancer” (Eur J Med Chem, 2018).

Assay [1] has as its system NCI-H3255. The experiment in a line: Antiproliferative activity against human H3255 cells after 72 hrs by MTT assay. It is filed as functional, cell-based. The settings on record: NCI-H3255, 72 h. In a few lines: (§1)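 Cells seeded at 3000/well in growth medium with 10% FBS and left overnight. Treated in triplicate for 72 h at nine concentrations (0.458 to 30,000 nM), with DMSO-only controls. MTT (5 mg/mL) added for the last 4 h, formazan dissolved in DMSO, absorbance read at 490 nm. IC50 from non-linear sigmoidal dose-response fit.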
On the technique in general: Formazan colour is commonly taken as a measure of viable cells.

For assay [2], the system named is A-431. Nature of the assay: Antiproliferative activity against human A431 cells after 72 hrs by MTT assay. It is filed as functional, cell-based. The conditions noted are these: A-431, 72 h. An outline of the steps: as §1
The subject of assay [3] is HCC827. The experiment in a line: Antiproliferative activity against human HCC827 cells after 72 hrs by MTT assay. It is filed as functional, cell-based. The conditions noted are these: HCC827, 72 h. An outline of the steps: as §1
For assay [4], the system named is NCI-H1975. Nature of the assay: Antiproliferative activity against human NCI-H1975 cells after 72 hrs by MTT assay. The assay is classed as functional, cell-based. The settings on record: NCI-H1975, 72 h. In a few lines: as §1
Another assay relates to PC-9. The experiment in a line: Antiproliferative activity against human PC9 cells after 72 hrs by MTT assay. It is filed as functional, cell-based. The conditions noted are these: PC-9, 72 h. An outline of the steps: as §1
The test system of the next assay is BEAS-2B. The experiment in a line: Cytotoxicity against human BEAS2B cells after 72 hrs by MTT assay. The assay is classed as cell-based. An outline of the steps:
as §1

Assay [5] concerns NCI-H3255. The experiment in a line: Induction of apoptosis in human H3255 cells assessed as viable cells at 1000 nM after 48 hrs by Annexin V-FITC/PI staining based flow cytometry (reference value: 87.9%). It is filed as functional. The settings on record: NCI-H3255, 48 h, read-out: Activity.
Assay [6] deals with NCI-H3255. Nature of the assay: Induction of apoptosis in human H3255 cells assessed as early apoptotic cells at 1000 nM after 48 hrs by Annexin V-FITC/PI staining based flow cytometry (reference value: 3.22%). It is filed as functional. A general note: In flow cytometry, cells or beads pass a laser one at a time.
In assay [7] the test system is NCI-H3255. Nature of the assay: Induction of apoptosis in human H3255 cells assessed as late apoptotic cells at 1000 nM after 48 hrs by Annexin V-FITC/PI staining based flow cytometry (reference value: 1.77%). It is filed as functional.
Assay [8] relates to NCI-H3255. The experiment in a line: Induction of apoptosis in human H3255 cells assessed as necrotic cells at 1000 nM after 48 hrs by Annexin V-FITC/PI staining based flow cytometry (reference value: 7.06%). The assay is classed as functional.
Assay [9] concerns A-431. The experiment in a line: Induction of apoptosis in human A431 cells assessed as viable cells at 1000 nM after 48 hrs by Annexin V-FITC/PI staining based flow cytometry (reference value: 90.3%). The assay is classed as functional. The settings on record: A-431, 48 h, read-out: Activity.
Assay [10] concerns A-431. The experiment in a line: Induction of apoptosis in human A431 cells assessed as early apoptotic cells at 1000 nM after 48 hrs by Annexin V-FITC/PI staining based flow cytometry (reference value: 3.40%). The assay is classed as functional.
Assay [11] deals with A-431. Nature of the assay: Induction of apoptosis in human A431 cells assessed as late apoptotic cells at 1000 nM after 48 hrs by Annexin V-FITC/PI staining based flow cytometry (reference value: 2.11%). It is filed as functional.
Assay [12] concerns A-431. Nature of the assay: Induction of apoptosis in human A431 cells assessed as necrotic cells at 1000 nM after 48 hrs by Annexin V-FITC/PI staining based flow cytometry (reference value: 4.16%). The assay is classed as functional.
Assay [13] deals with HCC827. The experiment in a line: Induction of apoptosis in human HCC827 cells assessed as viable cells at 1000 nM after 48 hrs by Annexin V-FITC/PI staining based flow cytometry (reference value: 94.6%). The assay is classed as functional. The conditions noted are these: HCC827, 48 h, read-out: Activity.
The subject of assay [14] is HCC827. Nature of the assay: Induction of apoptosis in human HCC827 cells assessed as early apoptotic cells at 1000 nM after 48 hrs by Annexin V-FITC/PI staining based flow cytometry (reference value: 2.83%). It is filed as functional.
Assay [15] has as its system HCC827. Nature of the assay: Induction of apoptosis in human HCC827 cells assessed as late apoptotic cells at 1000 nM after 48 hrs by Annexin V-FITC/PI staining based flow cytometry (reference value: 1.15%). It is filed as functional.
Assay [16] relates to HCC827. The experiment in a line: Induction of apoptosis in human HCC827 cells assessed as necrotic cells at 1000 nM after 48 hrs by Annexin V-FITC/PI staining based flow cytometry (reference value: 1.41%). It is filed as functional.
The test system of assay [17] is NCI-H1975. Nature of the assay: Induction of apoptosis in human NCI-H1975 cells assessed as viable cells at 1000 nM after 48 hrs by Annexin V-FITC/PI staining based flow cytometry (reference value: 93.7%). The assay is classed as functional. The conditions noted are these: NCI-H1975, 48 h, read-out: Activity.
Assay [18] relates to NCI-H1975. Nature of the assay: Induction of apoptosis in human NCI-H1975 cells assessed as early apoptotic cells at 1000 nM after 48 hrs by Annexin V-FITC/PI staining based flow cytometry (reference value: 2.07%). It is filed as functional.
Assay [19] has as its system NCI-H1975. The experiment in a line: Induction of apoptosis in human NCI-H1975 cells assessed as late apoptotic cells at 1000 nM after 48 hrs by Annexin V-FITC/PI staining based flow cytometry (reference value: 1.91%). It is filed as functional.
Assay [20] concerns NCI-H1975. The experiment in a line: Induction of apoptosis in human NCI-H1975 cells assessed as necrotic cells at 1000 nM after 48 hrs by Annexin V-FITC/PI staining based flow cytometry (reference value: 2.31%). The assay is classed as functional.
For assay [21], the system named is NCI-H1975. The experiment in a line: Cell cycle arrest in human NCI-H1975 cells assessed as accumulation at G2/M phase at 500 nM after 24 hrs by propidium iodide staining based flow cytometry. It is filed as functional. In a few lines: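 H1975 cells (2×10^5) seeded in 6-well plates overnight, then given fresh growth medium with drug (50–500 nM range; reference drug 500 nM) or 1‰ DMSO control for 24 h; cells collected with medium, washed in cold PBS, fixed in 70% cold ethanol at –20 °C overnight, stained with PI/RNase buffer, analysed by flow cytometry; triplicates, mean ± SEM.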

Turning to `COc1cc2ncnc(Nc3cccc(Cl)c3F)c2cc1OC(=O)N1CCN(C)C[C@H]1C` [AZD-3759], the IC50 is 0.09 µM with NCI-H3255 [1]; 3.5 µM in the assay on A-431 [2]; 0.03 µM in the assay with HCC827 [3]; 24.2 µM with NCI-H1975 [4]; 0.05 µM in the assay on PC-9; 18.7 µM in the assay with BEAS-2B. Moreover, the viability at 1 µM in the assay with NCI-H3255 [5] was determined as 83.7%; in the assay on A-431 [9] it was 88.6%; with HCC827 [13], 78.4%; in the assay on NCI-H1975 [17] it was 82%. The Activity with NCI-H3255 [6] amounted to 8.51%; in the assay with NCI-H3255 [7], 1.71%; with NCI-H3255 [8], 6.05%; in the assay on A-431 [10] it was 7.35%; in the assay with A-431 [11], 2.88%; with A-431 [12] it was 1.17%. Also, the Activity in the assay with HCC827 [14] is 6.11%; in the assay on HCC827 [15], 12.8%; in the assay with HCC827 [16], 2.77%; with NCI-H1975 [18], 9.95%; with NCI-H1975 [19], 5.39%; in the assay with NCI-H1975 [20], 2.65%. Moreover, the outcome in the assay on NCI-H1975 [21] was inactive.
